Source: ChEMBL document CHEMBL1135643, “Synthesis and biological activity of strongly fluorescent tricyclic analogues of acyclovir and ganciclovir” (2002)
Values after ≈ are worked out from the molar mass of the structure shown.

Tests used:
Type in all cases: functional
[1] = Minimum cytotoxic concentration in E6SM fibroblast cells; conditions: Homo sapiens, read-out: Min cytotoxic concentration
[2] = Minimum inhibitory concentration against Herpes simplex Virus-1(F); conditions: Human alphaherpesvirus 1
In short: (§1)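 Confluent E6SM fibroblast monolayers were infected with 100 CCID50 of virus (1 CCID50 infects 50% of inoculated cultures). After 1 h adsorption, residual virus was removed and cultures were incubated with 2- to 5-fold serial dilutions of compound. Inhibition of virus-induced cytopathicity was scored once the virus-infected controls reached full CPE (day 3 post-infection).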

[3] = Minimum inhibitory concentration against Herpes simplex Virus-1(KOS); conditions: Human alphaherpesvirus 1; in short: as §1
[4] = Minimum inhibitory concentration against Herpes simplex Virus-1 (KOS) (ACV); conditions: Human alphaherpesvirus 1; in short: as §1
[5] = Minimum inhibitory concentration against Herpes simplex Virus-1 (McIntyre); conditions: Human alphaherpesvirus 1; in short: as §1
[6] = Minimum inhibitory concentration against Herpes simplex Virus-2(196); conditions: Human alphaherpesvirus 2; in short: as §1
[7] = Minimum inhibitory concentration against Herpes simplex Virus-2(G); in short: as §1
[8] = Minimum inhibitory concentration against Herpes simplex Virus-2(Lyons); conditions: Human alphaherpesvirus 2; in short: as §1

MIC [2]	MIC [3]	MIC [4]	MIC [5]	MIC [6]	MIC ([7]; Human alphaherpesvirus 2)	MIC [8]	MIC ([7]; Human alphaherpesvirus 1)	SMILES	MCC [1]
0.062 µM (≈ 0.0256 µg/mL)	0.049 µM (≈ 0.0203 µg/mL)	23 µM (≈ 9.51 µg/mL)	0.186 µM (≈ 0.0769 µg/mL)	0.186 µM (≈ 0.0769 µg/mL)	97 µM (≈ 40.1 µg/mL)	0.186 µM (≈ 0.0769 µg/mL)	–	CC(=O)Oc1ccc(-c2cn3c(O)c4ncn(COC(CO)CO)c4nc3n2)cc1	968 µM
0.041 µM (≈ 0.0152 µg/mL)	0.041 µM (≈ 0.0152 µg/mL)	69 µM (≈ 25.6 µg/mL)	0.207 µM (≈ 0.0769 µg/mL)	0.207 µM (≈ 0.0769 µg/mL)	0.96 µM (≈ 0.356 µg/mL)	0.207 µM (≈ 0.0769 µg/mL)	–	OCC(CO)OCn1cnc2c(O)n3cc(-c4ccc(O)cc4)nc3nc21	1080 µM
0.166 µM (≈ 0.0766 µg/mL)	0.832 µM (≈ 0.384 µg/mL)	694 µM (≈ 320 µg/mL)	0.166 µM (≈ 0.0766 µg/mL)	0.832 µM (≈ 0.384 µg/mL)	0.83 µM (≈ 0.383 µg/mL)	0.832 µM (≈ 0.384 µg/mL)	–	O=C(Oc1ccccc1)Oc1ccc(-c2cn3c(O)c4ncn(COCCO)c4nc3n2)cc1	867 µM
0.225 µM (≈ 0.0768 µg/mL)	0.675 µM (≈ 0.23 µg/mL)	234 µM (≈ 79.9 µg/mL)	0.225 µM (≈ 0.0768 µg/mL)	0.375 µM (≈ 0.128 µg/mL)	0.675 µM (≈ 0.23 µg/mL)	0.225 µM (≈ 0.0768 µg/mL)	–	OCCOCn1cnc2c(O)n3cc(-c4ccc(O)cc4)nc3nc21	703 µM
4.7 µM (≈ 1.93 µg/mL)	2.8 µM (≈ 1.15 µg/mL)	780 µM (≈ 320 µg/mL)	4.7 µM (≈ 1.93 µg/mL)	4.7 µM (≈ 1.93 µg/mL)	4.4 µM (≈ 1.81 µg/mL)	4.7 µM (≈ 1.93 µg/mL)	–	CC(C)C(=O)Nc1ccc(-c2cn3c(O)c4ncn(COCCO)c4nc3n2)cc1	975 µM
0.035 µM (≈ 0.0155 µg/mL)	0.116 µM (≈ 0.0512 µg/mL)	22 µM (≈ 9.71 µg/mL)	0.174 µM (≈ 0.0768 µg/mL)	0.87 µM (≈ 0.384 µg/mL)	0.116 µM (≈ 0.0512 µg/mL)	0.174 µM (≈ 0.0768 µg/mL)	–	CC(C)C(=O)Oc1ccc(-c2cn3c(O)c4ncn(COC(CO)CO)c4nc3n2)cc1	906 µM
5 µM (≈ 1.91 µg/mL)	6.7 µM (≈ 2.56 µg/mL)	25 µM (≈ 9.56 µg/mL)	25 µM (≈ 9.56 µg/mL)	25 µM (≈ 9.56 µg/mL)	8.4 µM (≈ 3.21 µg/mL)	25 µM (≈ 9.56 µg/mL)	–	CC(=O)Nc1ccc(-c2cn3c(O)c4ncn(COCCO)c4nc3n2)cc1	126 µM
0.2 µM (≈ 0.0767 µg/mL)	0.601 µM (≈ 0.23 µg/mL)	626 µM (≈ 240 µg/mL)	0.2 µM (≈ 0.0767 µg/mL)	0.2 µM (≈ 0.0767 µg/mL)	–	0.2 µM (≈ 0.0767 µg/mL)	0.601 µM (≈ 0.23 µg/mL)	CC(=O)Oc1ccc(-c2cn3c(O)c4ncn(COCCO)c4nc3n2)cc1	1040 µM
5 µM (≈ 1.92 µg/mL)	15 µM (≈ 5.75 µg/mL)	126 µM (≈ 48.3 µg/mL)	5 µM (≈ 1.92 µg/mL)	8.3 µM (≈ 3.18 µg/mL)	15 µM (≈ 5.75 µg/mL)	8.3 µM (≈ 3.18 µg/mL)	–	NC(=O)Nc1ccc(-c2cn3c(O)c4ncn(COCCO)c4nc3n2)cc1	209 µM
0.045 µM (≈ 0.0115 µg/mL)	0.03 µM (≈ 0.00766 µg/mL)	7.5 µM (≈ 1.91 µg/mL)	0.04 µM (≈ 0.0102 µg/mL)	0.1 µM (≈ 0.0255 µg/mL)	0.06 µM (≈ 0.0153 µg/mL)	0.045 µM (≈ 0.0115 µg/mL)	–	Nc1nc2c(ncn2COC(CO)CO)c(=O)[nH]1 [GANCICLOVIR]	392 µM
0.311 µM (≈ 0.128 µg/mL)	0.56 µM (≈ 0.23 µg/mL)	583 µM (≈ 240 µg/mL)	0.187 µM (≈ 0.0769 µg/mL)	0.933 µM (≈ 0.384 µg/mL)	0.622 µM (≈ 0.256 µg/mL)	0.933 µM (≈ 0.384 µg/mL)	–	CC(C)C(=O)Oc1ccc(-c2cn3c(O)c4ncn(COCCO)c4nc3n2)cc1	972 µM
0.031 µM (≈ 0.0152 µg/mL)	0.008 µM (≈ 0.00393 µg/mL)	19 µM (≈ 9.34 µg/mL)	0.781 µM (≈ 0.384 µg/mL)	0.781 µM (≈ 0.384 µg/mL)	0.417 µM (≈ 0.205 µg/mL)	0.156 µM (≈ 0.0767 µg/mL)	–	O=C(Oc1ccccc1)Oc1ccc(-c2cn3c(O)c4ncn(COC(CO)CO)c4nc3n2)cc1	814 µM
0.341 µM (≈ 0.0768 µg/mL)	0.341 µM (≈ 0.0768 µg/mL)	249 µM (≈ 56.1 µg/mL)	0.341 µM (≈ 0.0768 µg/mL)	1 µM (≈ 0.225 µg/mL)	0.242 µM (≈ 0.0545 µg/mL)	1 µM (≈ 0.225 µg/mL)	–	Nc1nc2c(ncn2COCCO)c(=O)[nH]1 [ACYCLOVIR]	1780 µM

SMILES	MIC [2]	MIC [3]	MIC [4]	MIC [5]	MIC [6]	MIC ([7]; Human alphaherpesvirus 2)	MIC [8]	MIC ([7]; Human alphaherpesvirus 1)	MCC [1]
O=C(Nc1ccc(-c2cn3c(O)c4ncn(COCCO)c4nc3n2)cc1)Oc1ccccc1	0.834 µM (≈ 0.384 µg/mL)	1.1 µM (≈ 0.506 µg/mL)	174 µM (≈ 80.1 µg/mL)	0.834 µM (≈ 0.384 µg/mL)	1.4 µM (≈ 0.645 µg/mL)	2.5 µM (≈ 1.15 µg/mL)	1.4 µM (≈ 0.645 µg/mL)	–	869 µM
